Reference: ChEMBL document CHEMBL1148142, “New metabolites from sponge-derived fungi Curvularia lunata and Cladosporium herbarum” (J Nat Prod, 2002)
Activity calls are given as the source filed them. The rule behind the calls is not given here.

Columns and labels:
[1] = system: Staphylococcus aureus; assay: Antibacterial activity against Staphylococcus aureus ATCC 25923 at 5 ug/disk by agar plate diffusion assay; type: functional; conditions: read-out: IZ
In short: (§1)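 Paper disks (5.5 mm) loaded with 5 or 10 μg of pure compound, laid on agar plates seeded with the test organism. Plates incubated 24 h at 37 °C, then inspected for inhibition zones.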

[2] = system: Bacillus subtilis; assay: Antibacterial activity against Bacillus subtilis 168 at 10 ug/disk by agar plate diffusion assay; type: functional; conditions: read-out: IZ; in short: as §1
[3] = system: Escherichia coli; assay: Antibacterial activity against Escherichia coli ATCC 25922 at 5 ug/disk by agar plate diffusion assay; type: functional; conditions: read-out: IZ; in short: as §1
[4] = system: Escherichia coli; assay: Antibacterial activity against Escherichia coli ATCC 25922 at 10 ug/disk by agar plate diffusion assay; type: functional; conditions: read-out: IZ; in short: as §1
[5] = system: Escherichia coli; assay: Antibacterial activity against Escherichia coli HBI 101 at 5 ug/disk by agar plate diffusion assay; type: functional; conditions: read-out: IZ; in short: as §1
[6] = system: Candida albicans; assay: Antifungal activity against Candida albicans at 5 ug/disk by agar plate diffusion assay; type: functional, organism-based; in short: as §1
[7] = system: Bacillus subtilis; assay: Antibacterial activity against Bacillus subtilis 168 at 5 ug/disk by agar plate diffusion assay; type: functional; conditions: read-out: IZ; in short: as §1
[8] = system: Staphylococcus aureus; assay: Antibacterial activity against Staphylococcus aureus ATCC 25923 at 10 ug/disk by agar plate diffusion assay; type: functional; conditions: read-out: IZ; in short: as §1
[9] = system: Escherichia coli; assay: Antibacterial activity against Escherichia coli HBI 101 at 10 ug/disk by agar plate diffusion assay; type: functional; conditions: read-out: IZ; in short: as §1
[10] = system: Candida albicans; assay: Antifungal activity against Candida albicans at 10 ug/disk by agar plate diffusion assay; type: functional, organism-based; in short: as §1
[11] = system: HL-60; assay: Cytotoxicity against human HL60 cells; type: functional, cell-based

Row | Compound | zone of inhibition at 5 µg/disc [1] | zone of inhibition at 10 µg/disc [2] | zone of inhibition at 5 µg/disc [3] | zone of inhibition at 10 µg/disc [4] | zone of inhibition at 5 µg/disc [5] | Activity [6] | zone of inhibition at 5 µg/disc [7] | zone of inhibition at 10 µg/disc [8] | zone of inhibition at 10 µg/disc [9] | Activity [10] | Activity [11]
1 | COc1cc(O)c2c(c1)C(=O)c1cc(O)cc(O)c1C2=O [LUNATIN] | 8.5 mm | 9 mm | 9 mm | 11 mm | 8 mm | inactive | 7.5 mm | 10 mm | 10.5 mm | inactive | 
2 | COc1cc(O)c2c(c1)C(=O)C13C(=C(O)C4[C@@H](O)C1C1[C@H](O)C3C(O)=C3C(=O)c5c(O)cc(OC)cc5C(=O)C341)C2=O (stereo partly specified) [CYTOSKYRIN A] | 8.5 mm | 12 mm | 9 mm | 11 mm | 8 mm | inactive | 8 mm | 10 mm | 9 mm | inactive | 
3 | O=C(O)CC1OC(=O)c2c(O)cc(O)cc21 (stereo unspecified) |  |  |  |  |  |  |  |  |  |  | Not toxic
